Screens from PubChem BioAssay.
The sample as a whole holds a higher share of hits than the screen did.
Dynein cargo inh: dynein cargo transport inhibition. z-score, hits read low. 220,000 tested, 0.47% active. 3617.4 mouse cells, GR-EGFP nuclear translocation imaging; test concentration mostly 20 µM; stimulated with dexamethasone, 1 µM; hits give low values. AID 1381;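 active means plate z-score of nuclear minus cytoplasmic receptor signal below a set negative limit, without overly bright fluorescence or cell loss, cut at about -3.5 in these data, passing the limit was not always enough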;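 further: z-score of nuclear minus cytoplasmic ring GR-EGFP intensity difference per well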
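medium = tetracycline-free induction medium containing charcoal-stripped FBS | also added = 1.0 µM final dexamethasone stimulus | schedule = 48 h induction, 1 h compound, 30 min dex at 37 °C | technique = fixed, Hoechst-stained cells imaged at 10x for EGFP | measure = GR-EGFP nuclear translocation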
T cruzi repl: T. cruzi replication inhibition. T. cruzi beta-gal in NIH3T3, luminescence, 90 h. inhibition, % (concentration not given with the values). 300,000 tested, 1.4% active;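 active means mean inhibition across valid replicates above about 55%, limit read from the data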;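 further: signal also drops with host cell toxicity which is not excluded here; 0% = plate median of DMSO wells and 100% = zero luminescence signal; higher percent means less beta-gal luminescence so fewer parasites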
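Test system: β-gal T. cruzi (Tulahuen C4) inside NIH/3T3 cells / Quantity: 5,000 cells/well / Measured by: luminescence from GalScreen with 0.05% NP40, read after 60 min / Medium: DMEM plus 2% FBS / Measure: parasite load inhibition, % / Reagent: Tulahuen C4 trypomastigotes, 5000/well / Schedule: co-culture of at least 90 h after 3 h attachment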
CHOP inh: CHOP inhibition in unfolded protein response. 220,000 tested, 3.8% active. AID 2732. CHO-K1 CHOP-promoter luciferase, tunicamycin-induced, 15-18 h. inhibition, % at 10 µM;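 active means compounds that reduced the stress-induced luciferase reporter signal by more than about 70% of percent inhibition, limit read from the data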;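 further: 0% = tunicamycin plus vehicle and 100% = wells without tunicamycin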
UPR CHOP act: apoptotic UPR (CHOP) activation; CHO-CHOP luciferase reporter, luminescence; percent of tunicamycin response over DMSO baseline; activation, % at 10 µM; 330,000 tested, 0.34% active;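 active means at 10 µM dose, activation of 40% or more, normalized to positive control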;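 further: 100% = tunicamycin at 10 µg/mL and 0% = DMSO alone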
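assay system = CHO CHOP reporter cells | amount = 500 CHO-CHOP cells per well | buffer or medium = F12 with 10% FBS | incubation = 16-18 h cell attachment, then 6 h compound exposure, 37 °C | detection = luminescence read with Steady-Glo | read-out = percent activation relative to tunicamycin control | controls = tunicamycin high control, DMSO low control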
XBP1 UPR activ: adaptive UPR (XBP1) activation; CHO-XBP1 luciferase reporter, IRE1-XBP1 UPR activation, luminescence; percent of tunicamycin response, DMSO as zero; activation, % at 20 µM; 330,000 tested, 0.33% active; AID 463104;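 active means versus positive control, 20 µM dose yields 30% or more activation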;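 further: 100% = tunicamycin at 10 µg/mL and 0% = DMSO only wells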
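Material – CHO cell line with stable XBP1 luciferase reporter · Buffer or medium – F12 plus 10% FBS · Compound – single point, 20 µM final compound, 1% DMSO · Schedule – 16-18 h cell attachment at 37 °C, then 6 h compound exposure · Signal – Steady-Glo luminescence read · Benchmarks – high control tunicamycin 10 µg/mL final, low control DMSO vehicle only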
L major viab: inhibitors of Leishmania major promastigote growth; Leishmania major promastigotes, resazurin fluorescence viability; inhibition, % at 10 µM; 200,000 tested, 9% active; AID 1063; in the data active means inhibition above about 50%;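 further: promastigotes grown with compound for 44 hours at 28 °C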
An asterisk follows results filed as active.

Screening O=C(NCc1ccccc1Cl)c1ccc2c(c1)OCO2 returned T cruzi repl -16.1, UPR CHOP act 1.9 and XBP1 UPR activ -4.1.
For O=S(=O)(NCC(c1cccnc1)N1CCN(Cc2ccccc2)CC1)c1ccccc1 (configuration not stated) the results were Dynein cargo inh 2.84, T cruzi repl 62.2*, CHOP inh -11.1, UPR CHOP act 0.2, XBP1 UPR activ 0.2 and L major viab 82.5*.
For CN1CCC(OC(=O)c2cccc(Br)c2)CC1 the results were Dynein cargo inh -0.803, T cruzi repl inconclusive, CHOP inh -1.6, UPR CHOP act -3.5, XBP1 UPR activ 1.8 and L major viab 93.1*.
Cc1ccc(NC(CNS(=O)(=O)c2ccc(Cl)cc2)c2ccccc2)cc1 (configuration not stated) was read as Dynein cargo inh 0.0272, T cruzi repl 37.4, CHOP inh 103.8*, UPR CHOP act -1.8, XBP1 UPR activ -5.3 and L major viab 53.5*.
Screening CCOc1cc(/C=C2/NC(=O)N(CC(=O)Nc3cccc(C)c3)C2=O)ccc1OC returned Dynein cargo inh 0.422, T cruzi repl -10.5, CHOP inh 90.4*, UPR CHOP act -3.1, XBP1 UPR activ 2.4 and L major viab -2.3.
Screening CCN1CCN(CCNC(=O)CSCc2nc(-c3ccc(OC)c(OC)c3)oc2C)CC1 returned Dynein cargo inh -0.568, T cruzi repl 1.1, CHOP inh -24.3, UPR CHOP act 0.8, XBP1 UPR activ -2.4 and L major viab 87.6*.
Cc1ccc(SCc2nc3ccccc3n2CC(=O)Nc2ccc(Cl)cc2)cc1 was read as Dynein cargo inh -0.978, T cruzi repl inconclusive, CHOP inh 44.7, UPR CHOP act -0.6, XBP1 UPR activ 2.5 and L major viab 37.1.
Screening CCNCCC(=O)N1c2ccccc2Sc2ccc(C(F)(F)F)cc21 returned T cruzi repl 15.8, UPR CHOP act 1.7 and XBP1 UPR activ -3.5.
Screening CO/N=C(\Cn1ncc(N2CCCC2)c(Br)c1=O)c1ccc(Cl)cc1 returned Dynein cargo inh -0.713, T cruzi repl 2.6, CHOP inh 42.0, UPR CHOP act -2.4, XBP1 UPR activ -3.4 and L major viab 70.7*.
Screening CCOc1cc(C2CC(=O)c3c(ccc4ccccc34)N2)ccc1O (configuration not stated) returned Dynein cargo inh -0.771, T cruzi repl -0.9, CHOP inh -2.5, UPR CHOP act 0.2, XBP1 UPR activ -3.9 and L major viab 35.7.
CC(C)(C)c1ccc(C(=O)Nc2ccc(NC(=O)c3ccco3)cc2)cc1 was read as Dynein cargo inh -0.34, T cruzi repl 9.1, CHOP inh 72.8*, UPR CHOP act 3.7, XBP1 UPR activ 3.9 and L major viab -7.2.
`O=C(C[n+]1cccc(NC(=O)c2ccccc2)c1)c1cccc([N+](=O)[O-])c1` gave Dynein cargo inh -1.62, T cruzi repl -20.0, CHOP inh -8.7, UPR CHOP act 1.5, XBP1 UPR activ -1.2 and L major viab -9.4.
O=C(c1cc(-c2ccccc2)nc2ccccc12)N1CCN(c2ccccn2)CC1 was read as Dynein cargo inh 0.0644, T cruzi repl 15.9, CHOP inh -15.5, UPR CHOP act 0.3, XBP1 UPR activ -1.5 and L major viab 23.9.
Screening CSc1ccc(CNc2ccc(C)c(C)c2)cc1 returned Dynein cargo inh -1.16, T cruzi repl -11.2, CHOP inh 91.6*, UPR CHOP act 1.5, XBP1 UPR activ 1.0 and L major viab -5.9.
`CC(C)Oc1ccc(CNS(=O)(=O)c2csc(C(N)=O)c2)cc1` gave T cruzi repl -7.8, UPR CHOP act 0.3 and XBP1 UPR activ -4.6.
Screening CC(C(=O)Nc1ccc(F)c(F)c1F)N(C)CC(=O)Nc1ccccc1Br (configuration not stated) returned Dynein cargo inh 0.757, T cruzi repl 102.1*, CHOP inh 6.0, UPR CHOP act -0.7, XBP1 UPR activ -2.6 and L major viab 11.7.
Screening O=C(CCCN1C(=O)/C(=C/c2ccccc2Cl)SC1=S)NNC(=O)c1ccc(Cl)cc1 returned Dynein cargo inh 0.0892, T cruzi repl -2.4, CHOP inh 92.5*, UPR CHOP act -6.6 and XBP1 UPR activ -5.7.
For Cc1ccc(NC(=O)CSCC(=O)NCCc2ccccc2)c(C)c1 the results were UPR CHOP act 0.3 and XBP1 UPR activ -0.6.
For O=C(CSc1nnc(CCCO)n1-c1ccccc1)Nc1nccs1 the results were Dynein cargo inh -1.05, T cruzi repl 6.0, CHOP inh 85.3*, UPR CHOP act 0.9, XBP1 UPR activ 0.4 and L major viab -5.5.
For COc1ccc(NC(=O)N2CCN(c3nc(-c4cccc(OC)c4)cs3)CC2)cc1 the results were Dynein cargo inh 0.619, T cruzi repl -10.4, CHOP inh 22.1, UPR CHOP act 2.5, XBP1 UPR activ 3.9 and L major viab 79.3*.
Screening Cc1cc2nc(CCN(C(=S)NCC3CCCO3)C3CCCC3)[nH]c2cc1C (configuration not stated) returned Dynein cargo inh 0.314, T cruzi repl 24.8, CHOP inh -0.3, UPR CHOP act 0.4, XBP1 UPR activ 4.7 and L major viab 22.6.
`CN(C)S(=O)(=O)c1ccc(Cl)c(NC(=O)CN2CCCC2)c1` gave T cruzi repl 7.0, UPR CHOP act -0.1 and XBP1 UPR activ 1.2.
For CC(CNc1nc2ccccc2n2cnnc12)c1ccccc1 (configuration not stated) the results were T cruzi repl -2.2, UPR CHOP act 1.4 and XBP1 UPR activ -1.5.
`Cc1cc(C)n(-c2nc(SCC(=O)O)c3c4c(sc3n2)COC(C)(C)C4)n1` gave Dynein cargo inh -0.176, T cruzi repl 30.6, CHOP inh -19.6, UPR CHOP act 8.9 and XBP1 UPR activ 3.7.
Screening COc1ccc(NC(=O)CSc2nnc(Cc3cccs3)n2-c2ccc(C)cc2)cc1 returned Dynein cargo inh 2.56, T cruzi repl 6.1, CHOP inh -6.4, UPR CHOP act 2.4, XBP1 UPR activ -1.1 and L major viab 97.6*.
For COc1ccccc1-c1cc(N)n(S(=O)(=O)c2cccc3nsnc23)n1 the results were Dynein cargo inh -0.319, T cruzi repl 0.7, CHOP inh 9.3, UPR CHOP act -2.1 and XBP1 UPR activ 0.0.
For N/C(Cc1ccc(Cl)cc1)=N\OC(=O)c1cccc2ccccc12 the results were Dynein cargo inh 1.43, T cruzi repl 65.1*, CHOP inh 44.7, UPR CHOP act 0.4, XBP1 UPR activ 4.3 and L major viab 99.0*.
For Cc1ccc(C)c(OCC(O)CN2CCC(Cc3ccccc3)CC2)c1 (configuration not stated) the results were T cruzi repl 30.0, UPR CHOP act 0.0 and XBP1 UPR activ -6.3.
